# Source: ChEMBL document CHEMBL3763097, “Synthesis and biological evaluation of 5,10-dihydro-11H-dibenzo[b,e][1,4]diazepin-11-one structural derivatives as anti-cancer and apoptosis inducing agents” (Eur J Med Chem, 2016)
# How the values were obtained:
# MDA-MB-231 [1] = assay: Induction of apoptosis in human MDA-MB-231 cells assessed as viable cells at 2 uM after 24 hrs by Annexin V-FITC/PI dual staining based flow cytometry (reference value: 91%); type: functional; conditions: MDA-MB-231, 24 h, read-out: Activity
# MDA-MB-231 [2] = assay: Disruption of mitochondrial membrane potential in human MDA-MB-231 cells at 0.5 to 2 uM after 48 hrs by Rhodamine-123 staining based spectrofluorometry; type: functional
# Method in brief: (§1)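 Cells were seeded at 5×10^5 cells/mL overnight and treated with 0.5, 1 and 2 µM compound; the methods say 24 h and the results text says 48 h. Trypsinised cells were washed and stained with rhodamine-123 (2 µM in PBS) for 30 min at room temperature in the dark, washed and read by spectrofluorometer. Data are mean ± SD of three independent experiments.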
# A549 [3] = assay: Induction of apoptosis in human A549 cells assessed as early apoptotic cells at 0.5 uM after 24 hrs by Annexin V-FITC/PI dual staining based flow cytometry (reference value: 5.3%); type: functional
# A549 [4] = assay: Induction of apoptosis in human A549 cells assessed as necrotic cells at 0.5 uM after 24 hrs by Annexin V-FITC/PI dual staining based flow cytometry (reference value: 5.2%); type: functional
# MDA-MB-231 (human) = assay: Induction of apoptosis in human MDA-MB-231 cells assessed as early apoptotic cells at 2 uM after 24 hrs by Annexin V-FITC/PI dual staining based flow cytometry (reference value: 5.3%)
# MDA-MB-231 [5] = assay: Cytotoxicity against human MDA-MB-231 cells assessed as inhibition of colony formation after 24 hrs by methylene blue staining-based assay; type: functional, cell-based
# Method in brief: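 Clonogenic assay. Cells were plated at 500 per well and allowed to adhere 24 h. Compound was added at 0.1, 1 and 10 µM for 24 h, then medium was replaced and cells grown a further 14 days. Colonies were fixed with 4% paraformaldehyde, stained with 0.5% methylene blue in PBS for 30 min, rinsed and photographed.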
# MCF7 = assay: Cytotoxicity against human MCF7 cells assessed as growth inhibition after 72 hrs by MTT assay; type: functional, cell-based; conditions: MCF7, 72 h
# Method in brief: (§2)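 Cells in RPMI 1640 (PC-3, A549, MDA-MB-231) or DMEM (U87MG, MCF-7) with 10% FBS, passages 4-10, were seeded at 3000-5000 per well and left 24 h. Compounds in DMSO/medium were added for 72 h; DMSO served as control. MTT (5 mg/mL) was added for 4 h and formazan dissolved in DMSO. Absorbance was read at 570 nm minus 630 nm. % inhibition was taken versus DMSO, with IC50 by probit; mean ± SD of three experiments in triplicate.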
# MDA-MB-231 [6] = assay: Cell cycle arrest in human MDA-MB-231 cells assessed as accumulation at S phase at 1 uM after 24 to 48 hrs by propidium iodide staining based flow cytometry (reference value: 4.6%); type: functional
# Method in brief: (§3)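 Cells were seeded at 1×10^6 per well and treated 24 h later with 0.5, 1 or 2 µM compound; DMSO-treated cells served as control. Methods give harvest at 48 h (floating plus trypsinised cells); the figure legend says 24 h. Cells were fixed in 70% ethanol for 30 min at 4 °C and stained with PI, Triton X-100 and RNase A for 15 min in the dark. 10000 events were counted by flow cytometry.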
# A549 [7] = assay: Disruption of mitochondrial membrane potential in human A549 cells at 0.5 to 2 uM after 48 hrs by Rhodamine-123 staining based spectrofluorometry; type: functional; method in brief: as §1
# A549 [8] = assay: Cell cycle arrest in human A549 cells assessed as accumulation at G0/G1 phase at 0.5 uM after 24 to 48 hrs by propidium iodide staining based flow cytometry (reference value: 49.1%); type: functional; method in brief: as §3
# A549 [9] = assay: Induction of apoptosis in human A549 cells assessed as viable cells at 1 uM after 24 hrs by Annexin V-FITC/PI dual staining based flow cytometry (reference value: 85%); type: functional; conditions: A549, 24 h, read-out: Activity
# A549 [10] = assay: Induction of apoptosis in human A549 cells assessed as late apoptotic cells at 1 uM after 24 hrs by Annexin V-FITC/PI dual staining based flow cytometry (reference value: 4.5%); type: functional
# MDA-MB-231 [11] = assay: Cell cycle arrest in human MDA-MB-231 cells assessed as accumulation at G2/M phase at 1 uM after 24 to 48 hrs by propidium iodide staining based flow cytometry (reference value: 20.2%); type: functional; method in brief: as §3
# MDA-MB-231 [12] = assay: Cell cycle arrest in human MDA-MB-231 cells assessed as accumulation at G0/G1 phase at 2 uM after 24 to 48 hrs by propidium iodide staining based flow cytometry (reference value: 74.4%); type: functional; method in brief: as §3
# MDA-MB-231 [13] = assay: Induction of apoptosis in human MDA-MB-231 cells assessed as early apoptotic cells at 0.5 uM after 24 hrs by Annexin V-FITC/PI dual staining based flow cytometry (reference value: 0.3%); type: functional
# MDA-MB-231 [14] = assay: Induction of apoptosis in human MDA-MB-231 cells assessed as viable cells at 1 uM after 24 hrs by Annexin V-FITC/PI dual staining based flow cytometry (reference value: 91%); type: functional; conditions: MDA-MB-231, 24 h, read-out: Activity
# MDA-MB-231 [15] = assay: Cell cycle arrest in human MDA-MB-231 cells assessed as accumulation at G0/G1 phase at 1 uM after 24 to 48 hrs by propidium iodide staining based flow cytometry (reference value: 74.4%); type: functional; method in brief: as §3
# A549 [16] = assay: Induction of reactive oxygen species generation in human A549 cells at 0.5 to 2 uM after 48 hrs by carboxy-DCFDA staining based spectrofluorometry relative to control; type: functional
# MDA-MB-231 [17] = assay: Induction of apoptosis in human MDA-MB-231 cells assessed as late apoptotic cells at 0.5 uM after 24 hrs by Annexin V-FITC/PI dual staining based flow cytometry (reference value: 6.2%); type: functional
# MDA-MB-231 [18] = assay: Induction of apoptosis in human MDA-MB-231 cells assessed as necrotic cells at 2 uM after 24 hrs by Annexin V-FITC/PI dual staining based flow cytometry (reference value: 1.9%); type: functional
# A549 (human) = assay: Induction of apoptosis in human A549 cells assessed as early apoptotic cells at 2 uM after 24 hrs by Annexin V-FITC/PI dual staining based flow cytometry (reference value: 0.3%)
# MDA-MB-231 [19] = assay: Cytotoxicity against human MDA-MB-231 cells assessed as growth inhibition after 72 hrs by MTT assay; type: functional, cell-based; conditions: MDA-MB-231, 72 h; method in brief: as §2
# A549 [20] = assay: Cell cycle arrest in human A549 cells assessed as accumulation at S phase at 2 uM after 24 to 48 hrs by propidium iodide staining based flow cytometry (reference value: 18.3%); type: functional; method in brief: as §3
# A549 [21] = assay: Cell cycle arrest in human A549 cells assessed as accumulation at G2/M phase at 0.5 uM after 24 to 48 hrs by propidium iodide staining based flow cytometry (reference value: 22.3 to 31%); type: functional; method in brief: as §3
# MDA-MB-231 [22] = assay: Induction of apoptosis in human MDA-MB-231 cells assessed as late apoptotic cells at 1 uM after 24 hrs by Annexin V-FITC/PI dual staining based flow cytometry (reference value: 6.2%); type: functional
# A549 [23] = assay: Induction of apoptosis in human A549 cells assessed as viable cells at 2 uM after 24 hrs by Annexin V-FITC/PI dual staining based flow cytometry (reference value: 85%); type: functional; conditions: A549, 24 h, read-out: Activity
# A549 [24] = assay: Cytotoxicity against human A549 cells assessed as growth inhibition after 72 hrs by MTT assay; type: functional, cell-based; conditions: A549, 72 h; method in brief: as §2
structure (smiles),measurement,setting,value
O=C1c2ccccc2Nc2ccccc2N1Cc1cn(Cc2ccccc2)nn1,viability at 2 µM,MDA-MB-231 [1],62%
same,Activity,MDA-MB-231 [2],20%
same,Activity,A549 [3],9.4%
same,Activity,A549 [4],2.5%
same,Activity,MDA-MB-231 (human),15.4%
same,inhibition,MDA-MB-231 [5],Dose-dependent effect
same,IC50,MCF7,7290 nM
same,Activity,MDA-MB-231 [6],6.7%
same,Activity,A549 [7],15%
same,Activity,A549 [8],42.8%
same,viability at 1 µM,A549 [9],72%
same,Activity,A549 [10],10.7%
same,Activity,MDA-MB-231 [11],33.6%
same,Activity,MDA-MB-231 [12],33.3%
same,Activity,MDA-MB-231 [13],16.8%
same,viability at 1 µM,MDA-MB-231 [14],73%
same,Activity,MDA-MB-231 [15],60.1%
same,fold change (FC),A549 [16],1.8
same,Activity,MDA-MB-231 [17],10.1%
same,Activity,MDA-MB-231 [18],2.5%
same,Activity,A549 (human),19.3%
same,IC50,MDA-MB-231 [19],730 nM
same,Activity,A549 [20],13.8%
same,Activity,A549 [21],36.6%
same,Activity,MDA-MB-231 [22],11.5%
same,viability at 2 µM,A549 [23],63.8%
same,IC50,A549 [24],710 nM
